Compounds with a hit are over-represented: about 3% of the library has one in this group of screens.
NPY Y2 blocker: antagonists of human neuropeptide Y receptor Y2; P49146; NPY-Y2 expressing cells, antagonist mode; inhibition, % at 2.7 µM; 0.99% of 140,000 active; AID 793; in the data active = inhibition above about 17%;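 also: 0% = vehicle with agonist challenge and 100% = reference antagonist with challenge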
Wee1 stabilizer: blocks degradation of human Wee1 kinase | HeLa Luc-Wee1K328M stability, luciferase luminescence; 100% = proteasome inhibitor MG132 effect | P30291 | reporter increase, % at 5 µM | 1.2% of 220,000 active;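 active = activation above the mean of all tested compounds plus 3 SD, set per screening run, cut at about 8.8% in these data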;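 also: cells exposed to compound for 20 h before luminescence read; 0% = DMSO alone and 100% = MG132 at 30 µM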
Target sequence (P30291 whole entry K328M): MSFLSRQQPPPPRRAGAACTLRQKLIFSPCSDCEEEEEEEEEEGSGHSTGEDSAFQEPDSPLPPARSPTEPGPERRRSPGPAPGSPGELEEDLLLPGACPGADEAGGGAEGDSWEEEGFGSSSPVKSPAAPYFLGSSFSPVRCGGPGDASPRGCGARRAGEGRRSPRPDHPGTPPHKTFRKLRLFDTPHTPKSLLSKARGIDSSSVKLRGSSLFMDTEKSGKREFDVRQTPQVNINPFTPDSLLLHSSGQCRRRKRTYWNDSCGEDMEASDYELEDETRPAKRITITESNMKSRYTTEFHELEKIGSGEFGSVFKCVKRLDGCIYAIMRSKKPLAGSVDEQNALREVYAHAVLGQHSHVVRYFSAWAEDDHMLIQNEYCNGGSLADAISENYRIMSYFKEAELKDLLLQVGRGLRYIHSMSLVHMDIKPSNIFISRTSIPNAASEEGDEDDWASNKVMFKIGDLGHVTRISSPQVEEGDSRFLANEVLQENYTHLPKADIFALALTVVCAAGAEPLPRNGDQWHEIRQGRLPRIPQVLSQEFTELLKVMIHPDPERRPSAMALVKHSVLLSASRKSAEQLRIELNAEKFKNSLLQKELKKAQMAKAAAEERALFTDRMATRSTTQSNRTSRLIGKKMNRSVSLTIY
NPY-Y2 PAM-ag: potentiates or activates human NPY-Y2 receptor | P49146 | cells expressing NPY-Y2, potentiator/agonist read-out | activation, % at 3.6 µM | 0.45% of 220,000 active; in the data active = activation above about 27%;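 also: cells stimulated with NPY near EC25 plus isoproterenol at EC100; 0% = vehicle plus submaximal agonist and 100% = vehicle plus saturating agonist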
Hsp70 act: Hsp70 transcriptional activation, primary screen; HeLa Hsp70 promoter luciferase reporter, luminescence; scaled: vehicle 0, proteasome-inhibitor control 100%; AID 1203; activation, % at 10 µM; 0.04% of 200,000 active;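 active = activation above the mean across all tested compounds plus 3 SD, cutoff set per campaign, cut at about 5.5% in these data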;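 also: 100% = MG132 at 30 µM as the positive control and 0% = DMSO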
NPY-Y1 antag: blocks the human neuropeptide Y Y1 receptor. P25929. HEK293-CNG Y1 cells, membrane potential fluorescence; NPY at EC95, then isoproterenol. inhibition, % at 3.6 µM. 1% of 200,000 active. AID 1040;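 active = inhibition above the campaign mean inhibition of all tested compounds plus 3 SD, cut at about 20% in these data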;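 also: 0% = DMSO wells given NPY plus isoproterenol and 100% = isoproterenol alone without NPY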
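Material: HEK293 Y1/CNG channel cell line | Also added: NPY (25 nM), isoproterenol (1 µM), Ro 20-1724 (25 µM) | Compound: One concentration, 3.6 µM, in 0.4% DMSO | Schedule: 3 h dye uptake, 1 h room-temperature compound, 45 min post-isoproterenol | Signal: Membrane-potential fluorescent dye readout | Read-out: % inhibition of NPY effect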
NPY-Y1 PAM-ag: potentiates or activates human NPY-Y1 receptor; activation, % at 3.6 µM; NPY-Y1 expressing cells, potentiator/agonist activation; AID 1304; 0.37% of 220,000 active; P25929; in the data active = activation above about 33%, passing the limit was not always enough;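 also: cells stimulated with NPY at EC10 then isoproterenol at EC100; 0% = low agonist plus stimulus and 100% = saturating agonist plus stimulus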
Wee1 stab conf: confirmation of human Wee1 degradation inhibitors; shares compounds with Wee1 stabilizer; HeLa Luc-Wee1K328M degradation, luminescence; vehicle 0%, proteasome-blocked wells 100%; activation, % at 5 µM; 4% of 1,100 active; in the data active = activation above about 8.9%
Starred values were filed as active, the others as inactive; . = no result shown.

SMILES | NPY Y2 blocker | Wee1 stabilizer | NPY-Y2 PAM-ag | Hsp70 act | NPY-Y1 antag | NPY-Y1 PAM-ag | Wee1 stab conf
CC(C)NC(=O)C1CCN(C2CCN(Cc3ccc4cccc(F)c4n3)CC2)CC1 | . | 0.8 | -15.3 | -0.1 | -0.5 | 0.0 | .
N#C/C(=C\c1cn[nH]c1-c1ccccc1Br)C(=O)O | . | 13.1* | 4.5 | 0.2 | 0.6 | -10.8 | -0.7
CCOC(=O)/C=C/C(=O)N1CCN(C(=O)/C=C/C(=O)OCC)CC1 | . | -1.5 | 4.0 | . | . | 4.4 | .
CCn1cc(CN(C)S(=O)(=O)c2cccc([N+](=O)[O-])c2)cn1 | . | 4.2 | 7.8 | -0.2 | 1.6 | -6.1 | .
CCN(CC)C(=O)c1c(-c2ccccc2)oc2ccc(OC)cc12 | 5.5 | 17.0* | -5.8 | -0.4 | 6.1 | -8.7 | 0.3
CC(C)(C)c1ccc(C(CC(=O)O)NC(=O)c2ccccc2F)cc1 (stereo not given) | . | 7.9 | -16.2 | -0.2 | 12.2 | -11.8 | .
CC(=C/c1ccccc1)/C=N/NC(=O)c1ccccn1 | . | 32.4* | 4.8 | . | . | 5.2 | -2.5
COC(=O)c1cc(NC(=O)c2cc(-c3ccc(OC)cc3)oc2C(F)(F)F)ccc1N1CCOCC1 | . | 11.6* | 10.8 | . | . | 26.2 | 1.9
CN1CCN(c2oc(Cc3cccc4ccccc34)nc2C#N)CC1 | . | 13.0* | 4.3 | . | . | -5.3 | 0.3
Cc1ccccc1C(=O)N=c1c(C#N)cc2c(=O)n3cccc(C)c3nc2n1Cc1ccco1 | 3.7 | -2.9 | 15.7 | 0.5 | -6.3 | -1.2 | .
C/C(=N\NC(=O)CCc1ccccc1)C1C(=O)c2ccccc2C1=O | . | 12.9* | -16.5 | -0.1 | 3.1 | 4.4 | -1.1
COc1ccc(C2CC(c3ccc(C)o3)=NN2C(C)=O)cc1 (stereo not given) | -0.9 | 11.8* | 12.1 | 0.1 | -0.3 | 20.9 | 1.2
COc1ccc(/C=C/C(=O)NC(=S)N2CCN(c3ccccc3OC)CC2)cc1 | . | 11.5* | -19.1 | . | . | -2.7 | 5.2
O=C(CNC(=O)c1ccncc1)N/N=C/c1ccc(O)cc1O | . | 13.5* | 4.6 | . | . | 13.0 | 2.1
CC(=O)Nc1cccc(-c2csc(Nc3ccc(C)cn3)n2)c1 | -1.5 | 7.6 | 11.4 | 0.0 | 4.5 | 15.1 | .
Cc1cc(OCC(=O)Nc2ccncc2)ccc1[N+](=O)[O-] | . | 1.2 | 8.4 | -0.1 | -1.8 | -0.8 | .
Cc1c(C(c2ccccc2O)c2c(C)n(C)n(-c3ccccc3)c2=O)c(=O)n(-c2ccccc2)n1C | . | -4.6 | -1.3 | -0.2 | 1.7 | 5.2 | .
CCOC(=O)CC(NC(=O)c1ccccc1F)c1ccc(C)cc1 (stereo not given) | . | -1.1 | 0.3 | -0.1 | -1.7 | 7.4 | .
O=C(O)CCn1c(=O)n(CCC(=O)O)c(=O)n(CCC(=O)O)c1=O | . | 1.8 | -14.2 | 0.1 | -3.8 | 1.3 | .
N#Cc1nc(Cc2ccccc2)oc1N1CCN(c2ccccc2)CC1 | 11.6 | 0.6 | -1.3 | -0.2 | 13.9 | -11.1 | .
Cc1cccc(C(=O)NC2=NCCS2)c1 | . | 33.0* | 0.1 | 0.0 | 6.5 | 5.5 | 1.4
O=S(=O)(NCC1CCCO1)c1ccc(Cl)nc1 (stereo not given) | . | 0.1 | -2.3 | . | . | 10.3 | .
Cc1oc(-c2ccccc2F)nc1CN1CCC(C(=O)NCCC2=CCCCC2)CC1 | 5.3 | -1.3 | -28.1 | 0.0 | 13.2 | -22.4 | .
CN(CCC#N)C(=O)COC(=O)c1cc(Cl)cc(Cl)c1N | . | -2.5 | 12.8 | 0.2 | 2.3 | 1.6 | .
CN(Cc1nccn1C)C(=O)CC1C(=O)NCCN1Cc1cccc(Oc2ccccc2)c1 (stereo not given) | . | 11.9* | -1.7 | -0.1 | -3.6 | 5.5 | 0.7
SMILES | NPY Y2 blocker | Wee1 stabilizer | NPY-Y2 PAM-ag | Hsp70 act | NPY-Y1 antag | NPY-Y1 PAM-ag | Wee1 stab conf
COc1ccc(/C=N/NS(=O)(=O)c2ccccc2)cc1OS(=O)(=O)c1ccc(C)cc1 | -2.2 | 2.0 | 0.2 | 0.0 | 0.0 | -8.0 | .
Cc1[nH][nH]c(=O)c1C(c1ccc([N+](=O)[O-])cc1)c1c(C)[nH][nH]c1=O | . | 10.9* | 9.6 | . | . | 4.3 | 0.3
O=C(N/N=C/c1cccs1)/C(=C/c1ccccc1)NC(=O)c1ccccc1 | 7.5 | 11.9* | -19.7 | -0.3 | 0.9 | 3.6 | -1.8
NC(=O)C1CCN(C2CC(=O)N(c3ccc(F)c(Cl)c3)C2=O)CC1 (stereo not given) | 1.7 | 3.7 | 16.9 | -0.3 | 2.4 | -2.3 | .
CNC(=O)NC(=O)COC(=O)c1ccc(-n2c(C)ccc2C)cc1 | -0.2 | 0.5 | 15.7 | -0.2 | -1.0 | -1.1 | .
O=C(Cc1ccccc1[N+](=O)[O-])NCc1ccc(Cl)cc1 | 0.4 | -1.4 | -3.4 | -0.6 | 0.5 | -8.5 | .
NC(=O)C1CCN(C(=O)CN2C(=O)c3ccccc3S2(=O)=O)CC1 | 3.3 | -0.8 | -7.5 | -0.1 | -2.0 | -13.7 | .
Cc1cccc2cc3c(N)c(C(=O)N4CCOCC4)sc3nc12 | 0.2 | 14.0* | -7.2 | 0.1 | -3.2 | -10.7 | 7.6
CCCc1ccc(C(=O)Cn2nc(C(=O)O)c3ccccc3c2=O)cc1 | . | 11.4* | -17.5 | -0.4 | 6.6 | -11.8 | 2.5
Cc1ccc(C)c(Nc2ncnc(N)c2[N+](=O)[O-])c1 | 0.6 | 5.5 | 13.4 | -0.2 | -1.6 | 14.8 | .
O=C1N=C(N2CCCC2C(=O)O)S/C1=C\c1ccco1 (stereo not given) | . | 12.9* | 3.6 | -0.3 | -0.2 | -6.9 | 2.6
NC(=O)C1=C[C@H](c2ccc(Br)cc2)C[C@H](OCc2ccc(CO)cc2)O1 | . | 11.4* | -2.7 | 1.0 | -1.9 | -4.8 | 0.2
Cc1ccccc1OCCN1CCC(Cc2ccccc2)CC1 | . | -2.3 | -5.8 | 0.0 | 7.8 | -18.9 | .
CCOc1ccc(NC(=S)Nc2ccc(C)c([N+](=O)[O-])c2)cc1 | 4.8 | 13.7* | -2.1 | -0.3 | 4.0 | -14.9 | -1.7
COC(=O)CN1C(=S)N(c2ccc(F)cc2)C(=O)C1CC(=O)Nc1ccc(F)cc1 (stereo not given) | . | -3.0 | 25.9 | . | . | 10.9 | .
Cc1ccc(NS(=O)(=O)c2ccc(NS(=O)(=O)c3cccs3)cc2)cc1 | 9.3 | 10.9* | -3.2 | -0.2 | -2.4 | 16.4 | 0.3
O=C(Cc1ccc(Cl)cc1)Nc1ccccc1CO | 0.2 | -2.2 | -2.0 | 0.1 | 2.0 | 19.4 | .
CN(Cc1ccccc1F)c1nc(-c2cccs2)nc2ccccc12 | 3.7 | 13.8* | 3.2 | -0.2 | 4.8 | -9.8 | 4.2
COc1cccc(CC2(CO)CCN(Cc3ccc(NC(C)=O)cc3)CC2)c1 | . | 21.6* | -9.7 | -0.2 | 4.1 | -11.3 | -1.9
COc1ccc(Nc2nc(Cl)nc(Nc3ccc(OC)cc3)n2)cc1 | . | 12.8* | 1.4 | -0.3 | -5.2 | 0.7 | 1.8
Cc1cccc(-n2c(SCC(=O)O)nc3sc4c(c3c2=O)CCC4)c1 | . | 13.1* | -9.9 | . | . | -21.7 | -0.3
CC(C)CNC(=S)NNC(=O)CC(C)O (stereo not given) | . | 11.1* | -1.2 | -0.1 | -1.5 | 0.6 | 1.3
COC(=O)c1cc(NC(=O)c2ccccc2F)cc(C(=O)OC)c1 | . | -3.3 | -0.6 | 0.4 | 1.4 | 5.6 | .
CCOC(=O)CSc1nnc(CNC(=O)c2ccccc2OC)n1-c1ccc(OC)cc1 | 4.0 | 12.0* | 2.5 | -0.3 | 0.0 | 20.6 | -4.0
O=C(Nc1ccc2sccc2c1)c1cccc(N2C(=O)CCC2=O)c1 | . | 14.6* | 1.6 | 0.1 | 2.4 | 1.4 | 4.5
C=CCN1C(=O)/C(=c2\sc3nc(=O)c(Cc4ccc(OC)c(OC)c4)nn3c2=O)c2ccccc21 | . | 3.9 | 9.2 | . | . | 13.3 | .
